Measurements reported in paper PMC11807182 (Scientific Reports, 2025).

How the values were obtained:
S. mansoni adult worms = details: read-out: EC50 for S. mansoni adult worms; cited from earlier work
Caenorhabditis elegans = assay: Lethal toxicity assay in C. elegans; format: in vivo; details: L4-stage larvae, Bristol N2 strain, 24 h, 21 °C
In short: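 C. elegans Bristol N2 was grown on NGM plates seeded with E. coli OP50. Synchronized L4 larvae, 60/well in M9 medium, were exposed to test compound starting at 1,000 µM, with ivermectin reference and 1% DMSO negative control. Viability was scored by movement after 24 h at 21 °C. Triplicate; LD50 from sigmoidal dose-response curves.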

[1] = tested on: Schistosoma mansoni adult worms; assay: In vitro assay with adult S. mansoni; format: cell-based; details: concentrations starting from 50 µM, up to 72 h
In short: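 S. mansoni (Belo Horizonte strain) adults were perfused from the hepatic portal vein of Swiss mice 49 days post-infection. One worm pair/well in RPMI 1640 with 10% FBS, penicillin and streptomycin; test compound starting at 50 µM, with praziquantel, metal salts and 1% DMSO controls; 37 °C, 5% CO₂, up to 72 h. Viability by inverted microscope at 0, 24, 48 and 72 h; death meant no movement ≥1 min after gentle stimulation. Triplicate; EC50 by sigmoidal fit.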

[2] = tested on: Angiostrongylus cantonensis L1 larvae; assay: In vitro assay with A. cantonensis L1 larvae; format: cell-based; details: for activity against A. cantonensis: L1 larvae, concentrations starting from 50 µM, 24 h
In short: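 A. cantonensis (NPDN-AC strain, cycled through B. glabrata and Wistar rats) L1 larvae were recovered from rat feces by the Rugai technique and washed in RPMI 1640 with antibiotics. About 100 larvae/well were exposed to test compound starting at 50 µM at 21 °C, with drug-free medium, metal salt and 1% DMSO controls. Viability was checked microscopically at 0 and 24 h; efficacy meant ≥60% larvae immobile.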

Question: With 2-oxopopulifolic acid methyl ester as the compound, how does the EC50 (S. mansoni adult worms) read?
Answer: 50 µM

Question: With `CC1=CC(=O)CC2[C@]1(C)CC[C@@H](C)[C@]2(C)CCC(C)CC(=O)O` (some centres unmarked) [2-oxopopulifolic acid] as the compound, how does the EC50 (S. mansoni adult worms) read?
Answer: 50 µM

Question: Which “C. elegans LD50” value (Caenorhabditis elegans) does the source give for `O=C1C(=O)c2cccnc2-c2ncccc21.O=C1C(=O)c2cccnc2-c2ncccc21.[Ag+].[O-][Cl+3]([O-])([O-])[O-]` [Ag-phendione, [Ag(phendione)2](ClO4)] here?
Answer: 167 µM

Question: With `O=[N+]([O-])[O-].[Ag+]` [AgNO₃] as the compound, how does the antischistosomal activity [1] read?
Answer: no antischistosomal activity

Question: And the “activity against A. cantonensis” value [2]?
Answer: no activity

Question: With `O.O.O.O.O.O.O.O.O=C1C(=O)c2cccnc2-c2ncccc21.O=C1C(=O)c2cccnc2-c2ncccc21.O=C1C(=O)c2cccnc2-c2ncccc21.[Cu+2].[O-][Cl+3]([O-])([O-])[O-].[O-][Cl+3]([O-])([O-])[O-]` [Cu-phendione, [Cu(phendione)3](ClO4)2·8H2O] as the compound, how does the “C. elegans LD50” value (Caenorhabditis elegans) read?
Answer: 280 µM

Question: Which antischistosomal activity [1] does the source give for `O.O.O.O.O.O=S(=O)([O-])[O-].[Cu+2]` [CuSO₄·5 H₂O] here?
Answer: no antischistosomal activity

Question: What about the “activity against A. cantonensis” value [2] of the same compound?
Answer: no activity

Question: Which results are given for `O=C1C(=O)c2cccnc2-c2ncccc21` [Phendione, 1,10-phenanthroline-5,6-dione]?
Answer: C. elegans LD50 (Caenorhabditis elegans): 719 µM; larval motility compared to the control group ([2]; A. cantonensis L1 larvae): significantly reduced

Question: For `Cc1ccc(C(C)C)cc1O` [carvacrol], which EC50 (S. mansoni adult worms) is on record?
Answer: 56.8 µM

Question: For `CC(=O)Oc1cc(C(C)C)ccc1C` [carvacryl acetate], which EC50 (S. mansoni adult worms) is on record?
Answer: 42.2 µM

Question: For `C=C1C(=O)O[C@@H]2/C=C(\CO)CC/C=C(\C)C[C@H](OC(=O)C(=C)[C@@H](O)CO)[C@@H]12` [cnicin], which EC50 (S. mansoni adult worms) is on record?
Answer: 50 µM

Question: With `O=c1c(O)c(-c2ccc(O)cc2)oc2cc(O)cc(O)c12` [kaempferol] as the compound, how does the EC50 (S. mansoni adult worms) read?
Answer: 81.8 µM

Question: With `C/C=C/c1cc(OC)c2c(c1)[C@H](C)[C@@H](c1ccc(O)c(OC)c1)O2` [licarin A] as the compound, how does the EC50 (S. mansoni adult worms) read?
Answer: 30 µM

Question: With `C=CC(C)(C)c1cc(/C=C/C(=O)c2ccc(O)cc2)c(OC)cc1O` [licochalcone A] as the compound, how does the EC50 (S. mansoni adult worms) read?
Answer: 50 µM

Question: Which “C. elegans LD50” value (Caenorhabditis elegans) does the source give for Ivermectin here?
Answer: 4.1 µM
